# APP 5'UTR act: activates APP 5'UTR luciferase reporter. SH-SY5Y APP 5'UTR luciferase reporter, luminescence; zero percent = DMSO vehicle wells. activation, % at 2 µM. 190,000 tested, 1% active. AID 1276;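 active means activation above a set limit, based on mean plus 3 SD of controls, cut at about 140% in these data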
# NF-kB expr up: raises NF-kB expression in human neuronal cells. NF-kB reporter expression; hits give high values. fold change at 12.5 µM. 190,000 tested, 1.6% active. AID 1239; in the data active means fold change above about 3.3
# MDM2 E3 inh: Mdm2 E3 ligase (human) inhibition | Q00987 | cell-based MDM2 ubiquitination luciferase reporter, 2 h; 0 = plate control, 100 = twice control, blank-subtracted | signal enhancement, % at 5 µM | 210,000 tested, 0.11% active | AID 1230;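 active means signal enhancement of 30% or more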;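 further: luminescence tracks abundance of the self-degrading MDM2-luciferase fusion protein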
#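 Test system: stable mammalian line carrying autodegrading MDM2–luciferase fusion reporter; quantity: 2000 cells in each well; times: 4 h cell settling then 2 h compound exposure, 37 °C; detection: luminescence with SteadyLite reagent, 15 min at room temperature; evaluation: percent signal gain over controls, blank-subtracted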
# PERK inh: inhibitors of human PERK kinase | CHO PERK-DD fusion, SEAP luminescence translation reporter | inhibition, % at 5.6 µM | 220,000 tested, 0.17% active | AID 1416;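 active means inhibition above the mean inhibition of all tested compounds plus 3 SD, set separately per screening campaign, cut at about 2.9% in these data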;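 further: PERK kinase domain activated by AP20187 dimerizer at 100 nM; 0% = DMSO with dimerizer and 100% = rapamycin at 8.4 µM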
# Target sequence (Q9NZJ5 whole entry, looked up, the tested form may be a part): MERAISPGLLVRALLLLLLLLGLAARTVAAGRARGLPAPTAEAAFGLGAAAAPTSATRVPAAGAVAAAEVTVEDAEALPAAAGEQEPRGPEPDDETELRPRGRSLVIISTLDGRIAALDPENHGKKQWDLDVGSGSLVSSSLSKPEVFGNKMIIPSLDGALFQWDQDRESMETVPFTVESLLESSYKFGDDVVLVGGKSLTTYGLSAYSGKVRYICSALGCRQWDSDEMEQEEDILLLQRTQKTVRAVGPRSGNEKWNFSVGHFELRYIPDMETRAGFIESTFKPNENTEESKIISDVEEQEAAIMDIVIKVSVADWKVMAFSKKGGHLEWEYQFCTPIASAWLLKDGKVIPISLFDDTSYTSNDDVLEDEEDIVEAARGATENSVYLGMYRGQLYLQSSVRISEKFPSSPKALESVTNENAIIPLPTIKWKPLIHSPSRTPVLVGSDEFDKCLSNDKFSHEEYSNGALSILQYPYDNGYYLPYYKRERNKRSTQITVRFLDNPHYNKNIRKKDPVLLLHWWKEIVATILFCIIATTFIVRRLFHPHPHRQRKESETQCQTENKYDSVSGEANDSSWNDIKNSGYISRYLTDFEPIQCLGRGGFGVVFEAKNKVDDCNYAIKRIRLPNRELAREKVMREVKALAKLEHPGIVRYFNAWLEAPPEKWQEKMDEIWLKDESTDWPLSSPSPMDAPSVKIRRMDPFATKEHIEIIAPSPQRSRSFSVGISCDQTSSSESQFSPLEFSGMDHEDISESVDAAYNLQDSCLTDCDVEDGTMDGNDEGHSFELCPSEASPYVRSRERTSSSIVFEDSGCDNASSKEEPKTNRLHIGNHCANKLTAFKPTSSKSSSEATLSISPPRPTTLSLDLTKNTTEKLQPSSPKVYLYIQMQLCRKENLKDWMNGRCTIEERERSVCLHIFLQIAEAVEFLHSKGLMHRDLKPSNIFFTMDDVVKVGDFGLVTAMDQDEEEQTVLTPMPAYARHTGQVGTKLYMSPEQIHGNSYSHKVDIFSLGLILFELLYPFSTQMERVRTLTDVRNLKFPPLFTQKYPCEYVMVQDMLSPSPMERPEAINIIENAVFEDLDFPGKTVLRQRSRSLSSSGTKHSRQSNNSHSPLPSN
# AHR activator: activates the human aryl hydrocarbon receptor. 320,000 tested, 2.5% active. AHR-responsive luciferase reporter cells, luminescence. P35869. activation, % at 5 µM; in the data active means activation above about 47%;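 further: 0% = vehicle wells and 100% = reference agonist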
# STAT1 activator: activators of IFN-gamma induced STAT1 signaling; NIH 3T3 STAT1-luciferase reporter, luminescence; 100% = IFN-gamma alone, no compound; activation (% of control), % at 5.5 µM; 200,000 tested, 2.6% active; AID 932;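 active means activation above the screen-wide mean activation plus 3 SD, cut at about 130% in these data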;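 further: raw ratio to IFN-gamma control signal so 100% means no change and 0% no light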
# AHR act cf: human AHR activation, confirmation; 2,300 tested, 87% active; shares compounds with AHR activator; human cells, AHR-responsive luciferase reporter, luminescence; activation, % at 9 µM; in the data active means activation above about 49%;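 further: HepG2 hepatoma cells carrying a DRE-driven firefly luciferase reporter; 0% = vehicle wells and 100% = reference agonist wells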
# PXR act counter: PXR activation, counter-screen for AHR activators; cell-based PXR reporter, luciferase luminescence; shares compounds with AHR activator; activation, % at 11.6 µM; 2,300 tested, 88% active; in the data active means activation above about 11%;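 further: human hepatoma DPX-2 cells expressing full-length human PXR; 0% = DMSO and 100% = reference agonist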
# An asterisk follows results filed as active; / = not tested or not shown. Shown are actives, neighbours in structure and some others; about 4.5% of the full set was active somewhere.
SMILES,APP 5'UTR act,NF-kB expr up,MDM2 E3 inh,PERK inh,AHR activator,STAT1 activator,AHR act cf,PXR act counter
Cn1ncc2c(=O)n(CC(=O)NC34CC5CC(CC(C5)C3)C4)cnc21,-10,1,-1,1,1,104,/,/
COc1cccc(Nc2nc(C)cc(C)c2C#N)c1,6,1.3,/,1,79*,107,63*,31*
Nc1nc(NCC2CCCO2)nc(Nc2cccc(Cl)c2)c1[N+](=O)[O-] (stereo unspecified),/,/,-8,-1,99*,/,27,16*
Cc1ccc2nc(-c3cccnc3)oc2c1,91,2,-30,0,89*,128,106*,31*
C=Cc1ccc(Cn2c(=O)n(CCCOC)c(=O)c3sccc32)cc1,/,/,/,/,1,/,/,/
Cc1nc(NC(=O)CSc2nnc(-c3ccc4c(c3)OCO4)o2)c(Cl)cc1Cl,0,1.3,-14,0,128*,106,105*,88*
CCOCCCNC(=O)c1ccc2c(c1)N=C(CC)c1cc(Br)ccc1S2,-94,3,-28,0,9,117,/,/
O=C(NC(=S)Nc1ccccc1N1CCCC1)c1ccco1,/,/,-3,1,169*,/,124*,31*
CCc1ccc(/C(C)=N/NC(=O)c2c[nH]c3ccccc23)s1,/,/,/,/,141*,/,115*,59*
COc1cccc2c(=O)c3cccc(N)c3[nH]c12,2,1.1,-10,1,80*,98,60*,/
Cc1cccc(Nc2nc(-c3ccc(F)c(C)c3)cs2)n1,/,/,/,/,95*,/,134*,34*
CCN(CC)S(=O)(=O)c1ccc(/C=C/C(=O)OCC(=O)Nc2ccc(S(N)(=O)=O)cc2)cc1,-12,0.99,-6,1,-1,103,/,/
CN1CCN(/N=C/c2nc(-c3ccccc3)n3ccccc23)CC1,12,1.2,-4,1,102*,101,65*,16*
CCOc1ccccc1N(CC(=O)Nc1ccc(C)cc1)S(C)(=O)=O,-5,1.8,10,0,12,104,/,/
C=CCNC(=O)c1ccccc1NC(=O)c1cccc2ccccc12,14,0.63,-13,-3,94*,105,89*,84*
CCn1c(SCC(=O)Nc2ccc(C(C)=O)cc2)nc2c([nH]c3ccccc32)c1=O,/,/,/,/,31,/,/,/
NC(=O)N(N)c1nc(N2CCCC2)nc(N2CCCC2)n1,/,/,/,/,-1,/,/,/
CCOc1ccc(N=NC2C(=O)N(C(N)=S)N=C2C)cc1 (stereo unspecified),/,/,/,/,118*,/,124*,22*
Cc1ccc2cc3c(NC(=O)c4ccco4)nn(C)c3nc2c1,-5,0.66,-1,-2,82*,106,97*,2
Cc1ccc(-c2nnc(-c3ccccc3)c(N3CCOCC3)n2)cc1,17,1.3,-12,-1,3,103,/,/
CCOc1ccccc1NC(=O)c1ccc(OCC)c([N+](=O)[O-])c1,8,0.93,6,1,1,93,/,/
Cc1ccccc1NS(=O)(=O)c1cc(C(=O)Nc2cccnc2)ccc1C,/,/,/,/,83*,/,70*,104*
CC1=NN(C(N)=S)C(=O)C1N=Nc1ccc([N+](=O)[O-])cc1 (stereo unspecified),/,/,/,/,0,/,/,/
O=C(CSc1cccc[n+]1[O-])Nc1cc2c(cc1Cl)C(=O)c1ccccc1C2=O,48,1.1,-3,-1,121*,116,135*,54*
C=CCn1c(SCC(=O)NNC(=O)Nc2ccc(C)cc2)nnc1-c1ccccc1,/,/,-10,0,1,/,/,/
SMILES,APP 5'UTR act,NF-kB expr up,MDM2 E3 inh,PERK inh,AHR activator,STAT1 activator,AHR act cf,PXR act counter
Cc1ccccc1OCC(=O)N=Nc1c(O)n(C)c2ccccc12,/,/,-6,0,36,/,/,/
O=C(NN=C1C2CC3CC(C2)CC1C3)c1ccncc1,-12,1,8,1,13,104,/,/
O=C(Nc1ccc(Cl)cc1)C1CCN(C(=O)c2cccs2)CC1,/,/,/,/,-3,/,/,/
COc1ccc(C)cc1NC(=O)C(=O)NNC(=O)c1ccco1,/,1.1,-26,-1,28,93,/,/
COc1cc2ncnc(Nc3ccc4c(c3)OCO4)c2cc1OC,/,/,/,/,104*,/,101*,25*
COc1cccc(N2[C@@H](CC(C)=O)c3ccc(/C=C/C(C)=O)cc3S2(=O)=O)c1,/,/,/,/,5,/,/,/
COc1ccccc1NC(=S)N/N=C/c1cccc(C)c1,20,1.7,-8,0,-7,120,/,/
COc1ccc(-c2nc(C(N)=O)c3[nH]c(=O)n(-c4cccc(C)c4)c3n2)c(OC)c1,11,0.63,-1,-1,98*,108,67*,20*
COc1c(C(=O)Nc2nccs2)ccc2ccccc12,/,/,/,/,84*,/,149*,27*
COC(=O)c1ccc2c(=O)n(-c3ccccc3F)c(=S)[nH]c2c1,-15,1.2,-18,1,7,90,/,/
O=C(Nc1ccc2c(c1)OCO2)Nc1ccc2c(c1)OCO2,136*,2.1,-20,1,106*,141*,45,28*
Cc1c(C(=O)NCc2ccccc2CN2CCCC2)oc2ccc(F)cc12,/,/,/,/,124*,/,112*,76*
Cc1cccc(-c2oc3ccccc3c2C#CCCO)c1,/,/,/,/,97*,/,68*,24*
Cc1cc(SCC(=O)c2ccc(O)c(O)c2)nc2ccccc12,-5,0.79,-10,0,-3,100,/,/
CCOC(=O)N1CCC(NC(=O)CC2C(=O)NCCN2Cc2cccc(F)c2F)CC1 (stereo unspecified),/,/,/,/,-1,/,/,/
O=C(Nc1cccc(Cl)c1)c1ccc(NCC2CCCO2)c([N+](=O)[O-])c1 (stereo unspecified),19,1.2,-4,-1,91*,100,6,30*
O=[N+]([O-])c1cc(CS(=O)(=O)Oc2ccc(Cl)cc2)c(O)c([N+](=O)[O-])c1,/,/,/,/,4,/,/,/
O=C(Nc1ccccc1C(=O)N/N=C/c1ccco1)c1ccc(F)cc1,8,1.1,-19,-1,200*,94,111*,12*
CN(C)CCCNC(=O)c1cc2c3ccccc3n(C)c2s1,-9,1.1,-1,-1,28,108,/,/
O=C(Nc1nc2c(Br)cccc2s1)C1CC1,/,/,/,/,132*,/,97*,18*
COc1ccc(Nc2ncnc3nc[nH]c23)cc1OC,27,0.96,-8,1,90*,95,75*,21*
COc1cccc(OC)c1C(=O)Nc1ccc(C(=O)c2ccncc2)cc1,/,/,/,/,0,/,/,/
CN(C(=O)c1ccco1)c1nc(-c2ccc(Cl)cc2)cs1,/,/,/,/,1,/,/,/
c1cc(-c2noc(CC3CCCCC3)n2)ccn1,5,1.3,-11,1,2,110,/,/
